In ChEMBL document CHEMBL1145336, “1-aryl-3-(4-pyridine-2-ylpiperazin-1-yl)propan-1-one oximes as potent dopamine D4 receptor agonists for the treatment of erectile dysfunction” (J Med Chem, 2006) one finds IC50 and EC50 data, which are given here for 42 compounds.

Format in all cases: functional, cell-based
Test [1] concerns the target T1, D(2) dopamine receptor (Homo sapiens, UniProt P14416). Nature of the test: Antagonist activity at human recombinant D2 receptor expressed in HEK293 cells by FLIPR assay.
For test [2], the target named is T1, D(2) dopamine receptor. In words: Agonist activity at human recombinant D2 receptor expressed in HEK293 cells by FLIPR assay. An outline of the steps: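 Calcium flux (FLIPR) in HEK-293 cells coexpressing recombinant human D2L with chimeric Gqo5. Efficacy is the maximal response relative to 10 µM dopamine (100%). EC50 is the concentration giving half-maximal stimulation. Values are means (SEM, n ≥ 3).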

The next test concerns the target T2, D(4) dopamine receptor (Homo sapiens, UniProt P21917).
T2 sequence (P21917 whole entry): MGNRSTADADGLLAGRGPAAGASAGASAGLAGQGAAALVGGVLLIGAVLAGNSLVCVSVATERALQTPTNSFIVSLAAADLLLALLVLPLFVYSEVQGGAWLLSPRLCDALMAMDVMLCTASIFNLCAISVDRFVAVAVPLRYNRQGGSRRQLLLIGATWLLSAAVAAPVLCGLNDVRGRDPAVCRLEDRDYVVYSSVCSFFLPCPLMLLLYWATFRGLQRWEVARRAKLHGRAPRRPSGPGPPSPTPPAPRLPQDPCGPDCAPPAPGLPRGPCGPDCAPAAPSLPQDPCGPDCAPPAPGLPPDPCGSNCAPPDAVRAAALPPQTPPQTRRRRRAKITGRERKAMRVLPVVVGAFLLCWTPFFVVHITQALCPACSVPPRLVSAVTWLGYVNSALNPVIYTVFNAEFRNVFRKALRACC
In words: Activity at human recombinant D4.4 receptor expressed in HEK293 cells by FLIPR assay.

T1 sequence (P14416 whole entry): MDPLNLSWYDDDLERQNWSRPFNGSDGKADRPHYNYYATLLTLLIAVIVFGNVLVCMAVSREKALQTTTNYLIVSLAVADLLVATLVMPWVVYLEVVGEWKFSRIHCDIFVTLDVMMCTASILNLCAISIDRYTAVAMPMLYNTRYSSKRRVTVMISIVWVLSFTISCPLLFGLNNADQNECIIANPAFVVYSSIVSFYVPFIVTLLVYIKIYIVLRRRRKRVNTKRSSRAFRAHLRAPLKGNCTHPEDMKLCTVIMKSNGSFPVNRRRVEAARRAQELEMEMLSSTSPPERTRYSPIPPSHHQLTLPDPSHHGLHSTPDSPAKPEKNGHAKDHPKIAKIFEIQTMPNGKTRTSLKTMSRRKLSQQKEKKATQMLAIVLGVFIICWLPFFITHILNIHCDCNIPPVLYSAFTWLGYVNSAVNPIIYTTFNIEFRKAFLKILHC

For orientation: IC50 means the concentration at which inhibition is half-maximal. As usually defined, the EC50 is the concentration needed to bring the measured effect to its halfway point. `N#Cc1cccnc1N1CCN(CC/C(=N\O)c2ccccc2)CC1`: the IC50 on D(2) dopamine receptor [1] is greater than 10 µM. In addition, the concentration giving a half-maximal response (EC50) at D(2) dopamine receptor [2] is greater than 10 µM; at D(4) dopamine receptor, 0.018 µM.

On to `O/N=C(\CCN1CCN(c2ccccn2)CC1)c1cccc(F)c1`, for which the IC50 at D(2) dopamine receptor [1] was greater than 10 µM. The EC50 on D(2) dopamine receptor [2] is greater than 10 µM; on D(4) dopamine receptor, 0.0171 µM.

For `COC(CN1CCN(c2ccccn2)CC1)/C(=N/O)c1cccc(C)c1` (stereo unspecified), the IC50 at D(2) dopamine receptor [1] was greater than 10 µM. The EC50 on D(2) dopamine receptor [2] was greater than 10 µM; on D(4) dopamine receptor, 5.37 µM.

`O/N=C(/CCN1CCN(c2ncccn2)CC1)c1ccccc1`: on D(2) dopamine receptor [1], the IC50 is greater than 10 µM. In addition, the EC50 at D(2) dopamine receptor [2] was greater than 10 µM; on D(4) dopamine receptor, 0.069 µM.

`CCCCO/N=C(\CCN1CCN(c2ccccn2)CC1)c1ccccc1`: the IC50 on D(2) dopamine receptor [1] was greater than 10 µM. In addition, the EC50 at D(2) dopamine receptor [2] was greater than 10 µM; at D(4) dopamine receptor, 0.382 µM.

As for `N#Cc1cccc(/C(CCN2CCN(c3ccccn3)CC2)=N/O)c1`, on D(2) dopamine receptor [1], the IC50 was greater than 10 µM. Also, the EC50 at D(2) dopamine receptor [2] was greater than 10 µM; on D(4) dopamine receptor, 0.0131 µM.

`CO/N=C(\CCN1CCN(c2ccccn2)CC1)c1cc(C)cc(C)c1`: the IC50 on D(2) dopamine receptor [1] was greater than 10 µM. Moreover, the EC50 is greater than 10 µM on D(2) dopamine receptor [2] and 0.175 µM on D(4) dopamine receptor.

For `CO/N=C(\CCCN1CCN(c2ccccn2)CC1)c1ccc(F)cc1`, the IC50 at D(2) dopamine receptor [1] is greater than 10 µM. For the same compound, the results for the EC50 at D(2) dopamine receptor [2] and on D(4) dopamine receptor were greater than 10 µM and 0.0417 µM, respectively.

For the compound `CO/N=C(/CCN1CCC(c2cccc[n+]2[O-])CC1)c1ccc(Cl)cc1`, at D(2) dopamine receptor [1], the IC50 is greater than 10 µM. The EC50 at D(2) dopamine receptor [2] is greater than 10 µM; at D(4) dopamine receptor, 0.0464 µM.

Consider `CO/N=C(\CCN1CCCC(c2ccccn2)C1)c1ccc(Cl)cc1` (stereo unspecified), for which the IC50 at D(2) dopamine receptor [1] was greater than 10 µM. Also, the concentration for a half-maximal effect (EC50) at D(2) dopamine receptor [2] is greater than 10 µM; at D(4) dopamine receptor it was 0.606 µM.

Take `O/N=C(\CCN1CCN(c2ncccn2)CC1)c1ccccc1`: the IC50 at D(2) dopamine receptor [1] is greater than 10 µM. Moreover, the EC50 on D(2) dopamine receptor [2] was greater than 10 µM; on D(4) dopamine receptor, 0.0392 µM.

With `CO/N=C(\CCN1CCC(c2cccc[n+]2[O-])CC1)c1ccc(Cl)cc1`, at D(2) dopamine receptor [1], the IC50 is greater than 10 µM. Further, the concentration for a half-maximal effect (EC50) on D(2) dopamine receptor [2] is greater than 10 µM; on D(4) dopamine receptor, 0.084 µM.

Consider `O/N=C(\CCN1CCN(c2ccccn2)CC1)c1cccc(Cl)c1`, for which the IC50 on D(2) dopamine receptor [1] is greater than 10 µM. For the same compound, the EC50 at D(2) dopamine receptor [2] is greater than 10 µM; on D(4) dopamine receptor it was 0.0119 µM.

With `CO/N=C(/CCN1CCN(c2ccccn2)CC1C)c1ccc(Cl)cc1` (stereo unspecified), the IC50 on D(2) dopamine receptor [1] was greater than 10 µM. Further, the EC50 at D(2) dopamine receptor [2] was greater than 10 µM; at D(4) dopamine receptor, 0.099 µM.

Take `CO/N=C(/CCN1CCN(c2ccccn2)CC1)c1ccccc1C`: the IC50 at D(2) dopamine receptor [1] was greater than 10 µM. Further, the EC50 is greater than 10 µM at D(2) dopamine receptor [2] and 0.0401 µM on D(4) dopamine receptor.

As for `CCO/N=C(\CCN1CCN(c2ncccc2C#N)CC1)c1ccccc1`, the IC50 on D(2) dopamine receptor [1] is greater than 10 µM. The EC50 on D(2) dopamine receptor [2] is greater than 10 µM; on D(4) dopamine receptor, 0.139 µM.

For the compound `CCO/N=C(\CCN1CCN(c2ccccc2OC)CC1)c1ccccc1`, the IC50 at D(2) dopamine receptor [1] is greater than 10 µM. The results for the EC50 on D(2) dopamine receptor [2] and on D(4) dopamine receptor were greater than 10 µM and 0.338 µM, respectively.

With `CCO/N=C(\CCN1CCN(c2ccccc2C#N)CC1)c1ccccc1`, the IC50 on D(2) dopamine receptor [1] is greater than 10 µM. The half-maximal effective concentration (EC50) is greater than 10 µM at D(2) dopamine receptor [2] and 0.0487 µM on D(4) dopamine receptor.

As to `O/N=C(\CCCN1CCN(c2ccccn2)CC1)c1ccc(F)cc1`, the IC50 at D(2) dopamine receptor [1] is greater than 10 µM. The results for the concentration giving a half-maximal response (EC50) at D(2) dopamine receptor [2] and on D(4) dopamine receptor were greater than 10 µM and 0.0095 µM, respectively.

`CCCO/N=C(\CCN1CCN(c2ccccn2)CC1)c1ccccc1`: on D(2) dopamine receptor [1], the IC50 is greater than 10 µM. The EC50 at D(2) dopamine receptor [2] was greater than 10 µM; at D(4) dopamine receptor it was 0.32 µM.

For `Cc1ccccc1/C(CCN1CCN(c2ccccn2)CC1)=N/O`, on D(2) dopamine receptor [1], the half-maximal inhibitory concentration (IC50) is greater than 10 µM. Also, the EC50 is greater than 10 µM on D(2) dopamine receptor [2] and 0.0042 µM at D(4) dopamine receptor.

Regarding `CO/N=C(\CCN1CCN(c2ccccn2)CC1)c1cccc(C#N)c1`, at D(2) dopamine receptor [1], the IC50 was greater than 10 µM. Besides, the values for the EC50 on D(2) dopamine receptor [2] and at D(4) dopamine receptor were greater than 10 µM and 0.0637 µM, respectively.

Take `CO/N=C(/CCN1CCN(c2ccccn2)CC1)c1ccc(C)c(C)c1`: on D(2) dopamine receptor [1], the IC50 was greater than 10 µM. The results for the EC50 on D(2) dopamine receptor [2] and at D(4) dopamine receptor were greater than 10 µM and 0.091 µM, respectively.

Consider `CO/N=C(/CCN1CCN(c2ccccn2)CC1)c1cccc(Cl)c1`, for which the IC50 on D(2) dopamine receptor [1] is greater than 10 µM. For the same compound, the figures for the EC50 on D(2) dopamine receptor [2] and on D(4) dopamine receptor were greater than 10 µM and 0.113 µM, respectively.

`CC(C)O/N=C(\CCN1CCN(c2ccccn2)CC1)c1ccccc1`: the IC50 on D(2) dopamine receptor [1] is greater than 10 µM. Moreover, the figures for the EC50 on D(2) dopamine receptor [2] and at D(4) dopamine receptor were greater than 10 µM and 0.164 µM, respectively.

On to `O/N=C(/CCN1CCN(c2ccccn2)CC1)c1ccccc1Cl`, for which the IC50 on D(2) dopamine receptor [1] was greater than 10 µM. Further, the EC50 on D(2) dopamine receptor [2] was greater than 10 µM; at D(4) dopamine receptor, 0.025 µM.

For `CO/N=C(\CCN1CCN(c2ccccn2)CC1)c1ccc(Br)cc1`, the IC50 at D(2) dopamine receptor [1] is greater than 10 µM. In addition, the EC50 was greater than 10 µM at D(2) dopamine receptor [2] and 0.183 µM at D(4) dopamine receptor.

On to `CO/N=C(/CCN1CCN(c2ccccn2)CC1)c1ccccc1`, for which the half-inhibitory concentration (IC50) at D(2) dopamine receptor [1] was greater than 10 µM. The EC50 is greater than 10 µM at D(2) dopamine receptor [2] and 0.0241 µM on D(4) dopamine receptor.

As for `CCO/N=C(\CCN1CCN(c2cccc(OC)c2)CC1)c1ccccc1`, the IC50 at D(2) dopamine receptor [1] is greater than 10 µM. The values for the EC50 on D(2) dopamine receptor [2] and at D(4) dopamine receptor were greater than 10 µM and 2.68 µM, respectively.

`CO/N=C(/CCN1CCN(c2ccccc2OC(C)C)CC1)c1ccc(F)cc1`: the IC50 at D(2) dopamine receptor [1] is greater than 10 µM. The EC50 at D(2) dopamine receptor [2] was greater than 10 µM; at D(4) dopamine receptor it was 0.601 µM.

Regarding `O/N=C(\CCN1CCN(c2ccccn2)CC1)c1ccc(F)cc1`, the concentration for half-maximal inhibition (IC50) at D(2) dopamine receptor [1] was greater than 10 µM. Also, the EC50 at D(2) dopamine receptor [2] is greater than 10 µM; at D(4) dopamine receptor, 0.031 µM.

As for `CO/N=C(/c1ccc(Cl)cc1)C(CN1CCN(c2ccccn2)CC1)OC` (stereo unspecified), the half-inhibitory concentration (IC50) at D(2) dopamine receptor [1] is greater than 10 µM. Besides, the figures for the half-maximal effective concentration (EC50) at D(2) dopamine receptor [2] and on D(4) dopamine receptor were greater than 10 µM and 0.285 µM, respectively.

On to `CO/N=C(\CCN1CCN(c2ccccn2)CC1)c1ccccc1Cl`, for which the IC50 on D(2) dopamine receptor [1] was greater than 10 µM. For the same compound, the values for the EC50 at D(2) dopamine receptor [2] and at D(4) dopamine receptor were greater than 10 µM and 0.0423 µM, respectively.

As to `CCO/N=C(/CCN1CCN(c2ccccn2)CC1)c1ccccc1`, the half-inhibitory concentration (IC50) at D(2) dopamine receptor [1] is greater than 10 µM. For the same compound, the EC50 on D(2) dopamine receptor [2] was greater than 10 µM; at D(4) dopamine receptor it was 0.045 µM.

Take `CO/N=C(/c1ccc(Cl)cc1)C(COC(C)C)CN1CCN(c2ccccn2)CC1` (stereo unspecified): the IC50 on D(2) dopamine receptor [1] is greater than 10 µM. In addition, the EC50 was greater than 10 µM on D(2) dopamine receptor [2] and 3.21 µM at D(4) dopamine receptor.

`CO/N=C(\CCN1CCN(c2ccccc2OC(C)C)CC1)c1ccc(F)cc1`: on D(2) dopamine receptor [1], the IC50 is greater than 10 µM. Further, the EC50 at D(2) dopamine receptor [2] is greater than 10 µM; on D(4) dopamine receptor, 0.594 µM.

As to `CO/N=C(\CCN1CCN(c2ccccn2)CC1)c1ccc(Cl)cc1Cl`, the IC50 on D(2) dopamine receptor [1] is greater than 10 µM. For the same compound, the values for the EC50 on D(2) dopamine receptor [2] and at D(4) dopamine receptor were greater than 10 µM and 0.249 µM, respectively.

For the compound `CO/N=C(\CCN1CCN(c2ccccn2)CC1)c1ccc(Cl)c(C)c1`, the IC50 at D(2) dopamine receptor [1] was greater than 10 µM. Besides, the EC50 on D(2) dopamine receptor [2] was greater than 10 µM; on D(4) dopamine receptor, 0.135 µM.

On to `Cc1ccc(OCc2ccccc2)c(/C(CCN2CCN(c3ccccn3)CC2)=N/O)c1`, for which the IC50 on D(2) dopamine receptor [1] is greater than 10 µM. In addition, the EC50 at D(2) dopamine receptor [2] and on D(4) dopamine receptor was greater than 10 µM in each case.

Regarding `Cc1cccc(/C(=N/O)C(O)CN2CCN(c3ccccn3)CC2)c1` (stereo unspecified), the IC50 on D(2) dopamine receptor [1] was greater than 10 µM. For the same compound, the EC50 on D(2) dopamine receptor [2] is greater than 10 µM; at D(4) dopamine receptor it was 0.0049 µM.

With `CCO/N=C(\CCN1CCN(c2ncccc2C)CC1)c1ccccc1`, the IC50 on D(2) dopamine receptor [1] is greater than 10 µM. Besides, the EC50 at D(2) dopamine receptor [2] is greater than 10 µM; on D(4) dopamine receptor, 0.253 µM.

For the compound `O/N=C(\CCN1CCN(c2ccccn2)CC1)c1cc(F)cc(F)c1`, at D(2) dopamine receptor [1], the concentration for half-maximal inhibition (IC50) is greater than 10 µM. Further, the EC50 was greater than 10 µM at D(2) dopamine receptor [2] and 0.0194 µM on D(4) dopamine receptor.
